High-throughput results (PubChem)
KCNQ1 block = inhibitors of human KCNQ1 potassium channel | P51787 | 310,000 compounds, 1.3% hits | AID 2642 | B-score at 10 µM | CHO-K1 KCNQ1, FluxOR thallium flux fluorescence; stronger effect = higher value;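 active = compounds whose thallium flux B-score, printed positive for inhibition, exceeds three library SD while starting fluorescence stays within three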;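 note: channel opened by potassium depolarization with thallium stimulus after 20 min compound exposure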
Kir21 inh = inhibitors of mouse Kir2.1 inward-rectifier potassium channel. P35561. B-score at 10 µM. 310,000 compounds, 0.85% hits. AID 1672. HEK293-Kir2.1, FluxOR thallium flux fluorescence; stronger effect = lower value;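 active = fluorescence ratio B-score at or below minus 3 SD of library scores, with starting-brightness B-score within 2 SD, cut at about -4.2 in these data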;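 note: channel flux triggered by added potassium and thallium sulfate stimulus; B-score of peak minus minimum fluorescence over baseline after thallium stimulus; more negative B-score means stronger Kir2.1 block with less thallium influx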
KCNQ1 pot = potentiators or activators of human KCNQ1 potassium channel. P51787. CHO-K1 KCNQ1, thallium flux FluxOR fluorescence; stronger effect = higher value. B-score at 10 µM. 310,000 compounds, 0.35% hits. AID 2648;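 active = fluorescence ratio B-score, a plate-corrected score, at least three library SD, with initial intensity B-score within 5 SD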
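Assay system: CHO-K1 cells stably expressing KCNQ1; Medium: assay buffer with matched DMSO; Also added: K+/Tl+ depolarizing stimulus; Dosing: single dose; Timing: dye 90 min, compound 20 min, room temperature; Measured by: kinetic FluxOR thallium fluorescence, 10-s 1-Hz baseline, 110-s post-stimulus read; Read-out: peak-minus-minimum fluorescence over initial fluorescence, negative-control normalized, B-scored.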
KCNK3 inh = human KCNK3 channel inhibition, primary screen. O14649. CHO-KCNK3 thallium flux, FluxOR fluorescence; stronger effect = lower value. B-score at 10 µM. 340,000 compounds, 0.84% hits;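 active = B-score under library mean minus 4 SD, starting fluorescence ratio at most library mean plus 5 SD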;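 note: more negative B-score means stronger inhibition of thallium flux through KCNK3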
Target sequence (O14649 whole entry, looked up): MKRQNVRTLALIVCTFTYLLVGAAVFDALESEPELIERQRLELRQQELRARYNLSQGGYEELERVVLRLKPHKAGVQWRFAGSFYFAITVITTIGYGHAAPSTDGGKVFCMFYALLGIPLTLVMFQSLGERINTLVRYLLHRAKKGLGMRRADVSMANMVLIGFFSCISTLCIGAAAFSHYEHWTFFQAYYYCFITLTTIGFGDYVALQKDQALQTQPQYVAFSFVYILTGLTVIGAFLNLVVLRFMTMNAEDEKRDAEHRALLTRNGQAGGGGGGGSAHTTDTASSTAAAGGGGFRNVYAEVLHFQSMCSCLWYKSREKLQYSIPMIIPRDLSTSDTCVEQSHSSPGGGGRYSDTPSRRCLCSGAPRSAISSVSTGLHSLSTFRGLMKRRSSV
KCNK9 block = inhibitors of human KCNK9 two-pore domain potassium channel. HEK293 KCNK9, FluxOR thallium flux fluorescence; stronger effect = lower value. Q9NPC2. B-score at 10 µM. AID 488922. 310,000 compounds, 1.2% hits;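 active = ratio B-score over 3 SD below the library mean, with starting fluorescence within 5 SD of its mean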;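 note: negative B-score means less thallium flux so channel inhibition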
Target sequence (Q9NPC2 whole entry, looked up, the tested form may be a part): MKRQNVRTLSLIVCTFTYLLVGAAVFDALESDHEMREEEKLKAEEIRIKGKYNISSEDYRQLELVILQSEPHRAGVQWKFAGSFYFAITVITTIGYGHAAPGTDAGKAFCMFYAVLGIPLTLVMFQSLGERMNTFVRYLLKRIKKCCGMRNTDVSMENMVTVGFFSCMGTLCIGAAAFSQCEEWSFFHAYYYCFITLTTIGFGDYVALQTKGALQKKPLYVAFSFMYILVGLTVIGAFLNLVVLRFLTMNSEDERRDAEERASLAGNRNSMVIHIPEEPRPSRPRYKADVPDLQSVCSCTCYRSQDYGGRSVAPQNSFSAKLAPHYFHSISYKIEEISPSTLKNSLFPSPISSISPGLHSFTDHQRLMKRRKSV
hERG rescue = hERG (human) protection from proarrhythmic block | Q12809 | CHO-hERG, FluxOR thallium flux, dofetilide IC70 present | activation (rescue from dofetilide block), less the hit threshold, % at 10 µM | 310,000 compounds, 0.51% hits | AID 1511;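 active = activation above the mean of controls blocked by dofetilide plus 5 SD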;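 note: thallium influx through hERG after potassium depolarization seen as dye fluorescence rise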
KCNQ1 block val = human KCNQ1 channel inhibition, validation assay; shares compounds with KCNQ1 block; 1,600 compounds, 93% hits; KCNQ1 cell line, FluxOR thallium flux fluorescence; inhibition, % at 10 µM;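 active = primary screen active, with duplicate mean exceeding buffer control mean plus 3 SD of buffer wells, cut at about 28% in these data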;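 note: 0% = buffer control ratio and 100% = XE991 inhibitor control ratio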
CHO Tl flux = KCNQ1 inhibitor counter-screen hit in parental CHO cells | shares compounds with KCNQ1 block | parental CHO-K1, FluxOR thallium flux fluorescence ratio; stronger effect = lower value; zero means no signal rise above baseline | fluorescence ratio (Tl flux) at 10 µM | 1,600 compounds, 21% hits;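 active = mean of duplicate thallium-flux fluorescence ratios in parental host cells more than 5 SD below the buffer control mean, cut at about 0.38 in these data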;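 note: ratio is peak minus minimum fluorescence divided by baseline fluorescence; actives read low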
KCNQ1 APC inh = blocks human KCNQ1 current in automated patch clamp | shares compounds with KCNQ1 block | KCNQ1-CHO cells | calls only at 10 µM | 490 compounds, 20% hits | AID 624120;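 active = KCNQ1 current drop exceeding 3 SD of negative control wells, seen in both duplicate runs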;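 note: steady state current during a 2 s step from -80 to +40 mV; negative values mean current inhibition and positive values mean potentiation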
KCNQ2 inh = selectivity of KCNQ1 inhibitors: inhibition of rat KCNQ2 channel; 1,600 compounds, 71% hits; inhibition, % at 10 µM; shares compounds with KCNQ1 block; KCNQ2 cells, FluxOR thallium flux fluorescence;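 active = mean percent inhibition of the KCNQ2 thallium signal more than 5 SD above the buffer-only control wells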;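 note: KCNQ2 expressed in CHO cells; 0% = buffer control wells and 100% = XE-991 inhibitor control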
KCNQ1 KCNE1 spec = KCNQ1 inhibitor that also blocks human KCNQ1/KCNE1 channel. shares compounds with KCNQ1 block. KCNQ1/KCNE1 cells, FluxOR thallium flux fluorescence. inhibition, % at 10 µM. 1,600 compounds, 77% hits;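 active = mean percent inhibition of duplicate wells above the buffer-only control mean plus 3 SD of those controls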;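 note: 0% = buffer only wells and 100% = XE-991 inhibitor control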
The depositor's hits bear a star; i = inactive; nt = no result given; + = active, no number. Shown are actives, neighbours in structure and some others; about 3.7% of the full set was active somewhere.

SMILES | KCNQ1 block | Kir21 inh | KCNQ1 pot | KCNK3 inh | KCNK9 block | hERG rescue | KCNQ1 block val | CHO Tl flux | KCNQ2 inh | KCNQ1 KCNE1 spec | others
Cc1cccc(-c2c3c(=O)n(C)c(=O)n(C)c3cn2-c2ccc(O)cc2)c1 | 6* | 0.09 | i | i | i | -15 | 76* | 0.49 | i | 96%*
Cc1cccc(NC(=O)CSc2nc3ccccc3nc2N2CCCCC2)c1 | 8* | 0.13 | i | i | i | -4 | 84* | 0.47 | 107%* | 122%*
CC1Sc2ccc(S(=O)(=O)N3CCC(C(=O)Nc4ccc(Cl)cc4)CC3)cc2NC1=O (centres undefined) | 11* | 0.07 | i | i | i | -21 | 144* | 0.38* | 104%* | 168%*
COc1ccc(-c2c(C#N)c(SCc3c(C)noc3C)nc3c2C(=O)CC(C)(C)C3)cc1 | i | -0.45 | i | i | i | -6 | nt | nt | nt | nt
CC(=O)c1ccc(NC(=O)Nc2cccc(Cl)c2)cc1 | 8* | -0.39 | i | i | i | -17 | 88* | 0.47 | 61%* | i | KCNQ1 APC inh=i
O=C(/C=C/c1ccc([N+](=O)[O-])cc1)c1ccccc(=O)c1O | nt | nt | nt | i | nt | nt | nt | nt | nt | nt
OCC1(CCOc2ccccc2)CCN(Cc2ccncc2)CC1 | i | 0.82 | i | i | i | -4 | nt | nt | nt | nt
O=C(c1ccc(-c2ccccc2Cl)o1)N1CCN(c2ccccc2O)CC1 | 8* | -0.06 | i | i | i | -20 | + | 0.39 | i | i | KCNQ1 APC inh=i
COc1ccc(-n2cnnc2SCC(=O)NC2CCCCC2)cc1 | nt | nt | nt | i | nt | nt | nt | nt | nt | nt
CNC(=S)Nc1ccc(C23CC4CC(CC(C4)C2)C3)cc1 | 7* | -0.4 | i | i | i | -9 | 74* | 0.47 | 65%* | 90%*
NC(=O)c1cc2ccc(O)cc2oc1=NCc1ccccc1 | 31* | -23 | i | i | i | -60 | + | 0.048* | i | i
c1ccc2c(c1)ccc1[nH]c3c(c12)CCCC3 | nt | nt | nt | i | nt | nt | nt | nt | nt | nt
Cc1cc(C)nc(NC(=NCCc2c[nH]c3ccccc23)NC(=O)Nc2ccc(Cl)cc2)n1 | 6* | -0.14 | i | i | i | -12 | 48* | 0.48 | 88%* | 90%*
COC(CNC(=O)c1ccc2c3c(onc13)-c1ccccc1C2=O)OC | 6* | -12 | i | i | i | -46 | + | 0.086* | i | i
COc1ccc(C(=O)CC(=O)C(=O)Nc2ccccc2OC)cc1 | i | -1.1 | i | i | i | 1 | nt | nt | nt | nt
Cc1ccc(S(=O)(=O)Nc2ccc(SC(F)F)cc2)c(C)c1 | 6* | -0.48 | i | i | i | -10 | 26* | 0.45 | i | 136%*
Cc1ccc(S(=O)(=O)N2CCN(c3ncnc4sccc34)CC2)cc1C | nt | nt | nt | i | nt | nt | nt | nt | nt | nt
O=C(CSc1nnc(CNC(=O)c2ccccc2F)o1)NC1CCCCC1 | i | -1.1 | i | i | i | -8 | nt | nt | nt | nt
CCCCN(Cc1nc2ccccc2c(=O)[nH]1)C(=O)CN1C(=O)NC2(CCCCC2)C1=O | nt | nt | nt | i | nt | nt | nt | nt | nt | nt
C/C(N)=C(/C#N)C(=O)COC(=O)CC1CCCC1 | i | -0.13 | i | i | i | -9 | nt | nt | nt | nt
COc1ccc(NC2CCCN(C(=O)CCc3scnc3C)C2)cc1 (centres undefined) | i | -0.22 | i | i | i | -7 | nt | nt | nt | nt
Cc1ccc(CN(C)CC(=O)Nc2ccc3c(c2)CCC3)cc1 | 6* | -1.9 | i | i | i | -10 | 83* | 0.39 | 86%* | 90%*
Cc1cc(NC2CCCCC2)nc(NCc2ccccc2)n1 | 14* | -13* | i | i | i | -36 | 182* | 0.32* | 120%* | 168%*
O=C(CNC(=O)c1ccc(Cl)cc1Cl)OCn1nnc2ccccc2c1=O | i | 0.01 | i | i | i | -11 | nt | nt | nt | nt
C/C(O)=c1/ccc2cccc3nc(C)nc1c23 | 8* | -9 | i | i | i | -28 | 117* | 0.25* | i | i
SMILES | KCNQ1 block | Kir21 inh | KCNQ1 pot | KCNK3 inh | KCNK9 block | hERG rescue | KCNQ1 block val | CHO Tl flux | KCNQ2 inh | KCNQ1 KCNE1 spec | others
OCCNc1nc(Nc2ccc(Br)cc2)nc2ccccc12 | 15* | -13* | i | nt | i | -8 | 0 | 0.46 | 78%* | i
Cn1c(=O)c(N)c2c3c(c(Br)ccc31)C(=O)c1ccccc1-2 | 21* | -11 | i | i | i | -34 | + | 0.029* | i | i
COc1ccc(NC(=O)c2ccc(CN3CCN(c4ccccc4)CC3)cc2)cc1 | 6* | -0.29 | i | i | i | -4 | 0 | 0.5 | i | i
Cc1cc(C)c(OCCCNC2CCCC2)c(Br)c1 | i | -3.4 | i | i | i | -4 | nt | nt | nt | nt
Cn1c(=O)c(NCCc2ccccc2)c2c3c(cccc31)C(=O)c1ccccc1-2 | 29* | -13 | i | i | i | -44 | + | 0.004* | i | i
CCOc1cc(C=NN=C2c3ccccc3-c3ccccc32)ccc1O | nt | nt | nt | i | nt | nt | nt | nt | nt | nt
O=C(NC1CCCCC1)C1CCCN(S(=O)(=O)c2cccc3cccnc23)C1 (centres undefined) | i | -0.01 | i | i | i | -14 | nt | nt | nt | nt
O=C(NN=Cc1ccccc1C(=O)O)c1ccc(NS(=O)(=O)c2cccs2)cc1 | nt | nt | nt | i | nt | nt | nt | nt | nt | nt
